# High-throughput results deposited in PubChem by several laboratories.
# Compounds with a hit are over-represented: about 3.1% of the library has one in this group of screens.
# Myeloid diff 2: induction of myeloid progenitor differentiation, primary screen, cell-based, flow cytometry, MLPCN library; 1% of 360,000 active; calls only at 10 µM; AID 624256, 2012; ER-HoxA9 myeloid progenitors, lysozyme-GFP differentiation;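 active means normalized GFP-positive differentiation at or above the plate's own cutoff, the solvent-only control mean plus 3 SD; inconclusive means no clear call, values can overlap the other calls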;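 further: cells exposed to compound for four days before flow analysis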
# PP5 primary: PP5 phosphatase inhibitors, primary screen, biochemical, fluorescence | purified PP5c, OMFP substrate fluorescence | inhibition, % at 6.7 µM | 0.18% of 320,000 active | AID 1987, 2009;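 active means inhibition above the campaign's mean inhibition across all tested compounds plus 3 SD, cut at about 9.5% in these data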;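 further: 0% = DMSO only and 100% = 100 µM cantharidin control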
# Target sequence (P53041 whole entry, looked up): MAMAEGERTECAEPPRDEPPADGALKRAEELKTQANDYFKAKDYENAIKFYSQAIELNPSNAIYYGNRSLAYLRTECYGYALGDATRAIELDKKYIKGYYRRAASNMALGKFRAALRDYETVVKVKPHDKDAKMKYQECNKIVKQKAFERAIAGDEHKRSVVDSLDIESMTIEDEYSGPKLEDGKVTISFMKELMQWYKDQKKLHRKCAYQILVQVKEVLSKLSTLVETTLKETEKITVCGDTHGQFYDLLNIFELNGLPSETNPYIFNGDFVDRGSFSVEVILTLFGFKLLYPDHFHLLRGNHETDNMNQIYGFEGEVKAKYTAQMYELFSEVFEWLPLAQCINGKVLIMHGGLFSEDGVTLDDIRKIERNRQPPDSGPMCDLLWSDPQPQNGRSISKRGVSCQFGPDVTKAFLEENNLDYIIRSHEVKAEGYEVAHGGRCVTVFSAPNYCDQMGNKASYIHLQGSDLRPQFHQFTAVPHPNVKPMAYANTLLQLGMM
# PP1 inh: PP1-alpha phosphatase inhibitors, primary screen, counter-screen for PP5 inhibitor project, biochemical, fluorescence, OMFP substrate, single point; inhibition, % at 6.7 µM; purified PP1alpha; Serine/threonine-protein phosphatase PP1-alpha catalytic subunit (Homo sapiens), P62136; 0.9% of 320,000 active;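 active means inhibition above the mean inhibition of all tested compounds plus 3 SD, computed separately for each screening campaign, cut at about 15% in these data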
# NadD block: inhibitors of S. aureus NadD, primary screen, biochemical, colorimetric, uHTS; Nicotinate-nucleotide adenylyltransferase NadD (Staphylococcus aureus N315); purified NadD enzyme, colorimetric absorbance read-out; inhibition, % at 20 µM; 0.78% of 360,000 active; AID 602399, 2012; in the data active means inhibition above about 26%
# CTSL1 counter: Fasciola hepatica cathepsin L1 inhibitors, primary screen, counter-screen for PFM18AAP inhibitor project, biochemical, QFRET, fluorogenic peptide substrate; recombinant F. hepatica cathepsin L1, Z-Leu-Arg-MCA fluorescence; inhibition, % at 5.96 µM; 0.49% of 300,000 active; AID 1906, 2009;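 active means inhibition above the mean of all tested compounds plus 3 SD, set per screening campaign, cut at about 17% in these data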;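 further: 0% = plate median of test compound wells and 100% = 1 µM Z-Phe-Ala-diazomethylketone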
# core dimer inh: inhibitors of HCV core protein dimerization, primary screen, biochemical, TR-FRET, high-throughput; TR-FRET GST/Flag-core106 dimerization, 1536-well; inhibition, % at 5 µM; 0.33% of 300,000 active; AID 1899, 2009;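 active means inhibition above the mean of all tested compounds plus 3 SD, set per screening campaign, cut at about 45% in these data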
#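 Assay system – GST-tagged and Flag-tagged HCV core protein residues 1-106 · Quantity – core106 proteins, GST 13.5 nM and Flag 17 nM · Benchmarks – unlabelled core106 and no-GST-core106 wells · Read-out basis – percent inhibition of core106 dimerization signal · Detection – time-resolved FRET, ex 340 nm, em 617 and 671 nm · Schedule – 4 h at 22.5 °C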
# NadD inh conf: inhibitors of S. aureus NadD, confirmation, biochemical, colorimetric, single concentration | purified S. aureus NadD, colorimetric enzyme assay | AID 624309, 2012 | inhibition, % at 20 µM | 13% of 2,000 active | shares compounds with NadD block; in the data active means inhibition mostly above about 42%, no sharp cut-off; inactive means mostly below about 42%
# * marks the source's active call; other numbers are inactive results; i = inactive; ? = inconclusive; nt = no result given; + = active, no number.
SMILES,Myeloid diff 2,PP5 primary,PP1 inh,NadD block,CTSL1 counter,core dimer inh,NadD inh conf
Cc1ccc(-n2nc3c(c2NC(=O)c2ccc(Br)o2)CSC3)c(C)c1,i,-1.7,2.4,85.2*,1.2,17.4,62.3*
CCOc1ccc(N=C2SC(C(=O)Nc3ccccc3C#N)C(N)=C2C(=O)Nc2ccc(Cl)cc2)cc1 (stereo not drawn),i,3.9,19.3*,31.4*,12.5,54.7*,6.3
CCCNC(=O)C1(C)CCCN(C(=O)c2cccc(OC(F)(F)F)c2)C1 (stereo not drawn),i,nt,nt,-2.8,nt,nt,nt
Cc1cccc(N2C(=O)c3cccc4c(N)ccc(c34)C2=O)c1,i,-8.7,-7.8,-0.3,6.9,-5.7,nt
O=C(NCc1cccnc1)/C(=C/c1ccc(-c2cccc(Cl)c2)o1)S(=O)(=O)c1ccccc1,i,-0.8,0.9,-3.2,2.4,3.1,nt
Cc1ccc(-c2cc(C(F)F)n3ncc(C(=O)Nc4c(C)nn(Cc5c(Cl)cccc5Cl)c4C)c3n2)cc1,i,2.0,-0.9,32.4*,7.1,11.3,-0.5
COc1ccc(C2=C(C=Nc3c(C)n(C)n(-c4ccccc4)c3=O)C(c3ccccc3C)c3ccccc3O2)cc1OC (stereo not drawn),i,0.5,1.6,34.4*,-1.1,27.2,11.5
Cc1[nH]c2c(ccc3ccccc32)c1C1C(CCN)C1(C)C (stereo not drawn),i,0.1,7.9,33.2*,2.4,-4.3,1.0
COc1ccc2[nH]c3c(c2c1)CCN1C(=O)C(CC(=O)NCCCn2ccnc2)C[C@H](C(=O)N2CCOCC2)[C@@]31C (stereo partly drawn),i,nt,nt,-1.1,nt,nt,nt
Nc1c(Cl)cc(-c2csc(N3CCCC3c3nc4cc(Cl)c(N5CCCCC5)cc4n3CCCO)n2)cc1Cl (stereo not drawn),i,3.7,17.2*,31.6*,6.5,0.8,15.0
Cc1ccc(S(=O)(=O)Nc2ccc(Nc3nccn4c(-c5ccccc5Oc5ccccc5)cnc34)cc2)cc1,i,nt,nt,36.2*,nt,nt,63.8*
CCOC(=O)CC1C(=O)NCCN1C(=O)COc1ccc(C(C)(C)C)cc1 (stereo not drawn),?,1.9,-0.2,-2.3,-2.0,2.8,nt
CCOc1ccc(/C(O)=C2/C(=O)C(=O)N(c3ccccn3)C2c2ccc(Cl)cc2)c(C)c1 (stereo not drawn),i,nt,nt,19.9,nt,nt,nt
Cc1csc(NC(=O)COc2ccc3c(c2)CCC3)n1,i,1.1,-0.8,-4.6,nt,nt,nt
Cc1ccc(NC(=O)Nc2nc3ccccc3s2)cc1NC(=O)Nc1nc2ccccc2s1,i,2.8,-0.5,27.9*,1.5,4.3,8.1
CCc1noc(C)c1C(=O)NCCc1ccccc1,i,-0.8,-4.0,0.2,0.7,0.1,nt
CCCn1c(C(C)Nc2nc(-c3cc(Cl)c(N)c(Cl)c3)cs2)nc2cc(Cl)c(N3CCCCC3)cc21 (stereo not drawn),i,2.9,2.4,33.3*,-2.9,12.7,21.6
Cc1cccc(NC(=O)c2nc[nH]c2C(=O)NCCN(CCNC(=O)c2[nH]cnc2C(=O)Nc2cccc(C)c2)CCNC(=O)c2[nH]cnc2C(=O)Nc2cccc(C)c2)c1,i,nt,nt,41.9*,nt,nt,-1.4
CCN1CCN(Cc2ccc(NC(=O)c3ccc(C)c(NC(=O)c4cc(-c5ccc(Br)cc5)n[nH]4)c3)cc2C(F)(F)F)CC1,?,1.6,6.8,31.5*,-2.6,-6.5,-8.8
O=C1c2ccc(-c3ccc(Cl)c(C(F)(F)F)c3)cc2S(=O)(=O)c2cccc(C(=O)N3CCN(c4ccc(Cl)cn4)CC3)c21,i,nt,nt,54.6*,nt,nt,7.2
Cc1cccc(NC(=O)CSc2nc3nc4c(cc3c(=O)n2-c2ccccc2)CCCC4)c1,i,1.4,9.9,14.9,0.9,-4.7,nt
Cc1nn(-c2ccccc2)c(N2CCCC2)c1C=O,i,-3.6,-0.3,5.3,1.7,7.7,nt
CCc1ccccc1NC(=O)C1CCCN1S(=O)(=O)c1ccc(-c2ccc(=O)[nH]n2)s1 (stereo not drawn),i,1.5,7.3,25.8,2.5,27.3,nt
CC(C)C[C@H]1CN([C@@H](CC(C)C)CN2CCC[C@H]2CN2C(=O)C(=O)NC[C@@H]2Cc2ccc(O)cc2)C(=O)C(=O)N1CC1CCCCCC1,i,nt,nt,30.1*,nt,nt,21.0
Cc1nc(NC(=O)c2ccco2)sc1-c1csc(Nc2ccc(Cl)cc2Cl)n1,i,2.2,-0.4,52.7*,0.0,1.4,27.6
SMILES,Myeloid diff 2,PP5 primary,PP1 inh,NadD block,CTSL1 counter,core dimer inh,NadD inh conf
COc1cc(/C=C2\SC(=O)N(Cc3ccc(F)cc3)C2=O)cc([N+](=O)[O-])c1O,i,nt,nt,38.3*,nt,nt,4.3
C/C=C\C=C/C(=O)Nc1cccc(C2=NOC3(C2)C[C@@H](C(N)=O)N(C(=O)c2ccccc2)C3)c1 (stereo partly drawn),nt,2.1,5.4,nt,1.2,20.6,nt
CCn1c2ccccc2c2cc(N=C3SC(CC(=O)Nc4ccccc4)C(=O)N3C)ccc21 (stereo not drawn),i,2.4,1.6,30.7*,0.4,19.1,19.1
Cc1ccc(-n2nc3c(c2NC(=O)/C=C\c2ccc4c(c2)OCO4)CSC3)c(C)c1,i,1.3,14.0,30.6*,2.1,3.5,56.7*
Cc1ccc(S(=O)(=O)NCC(=O)OCC(=O)NCc2ccc3c(c2)OCO3)cc1,i,nt,nt,1.7,nt,nt,nt
O=C(/C=C/c1ccc([N+](=O)[O-])cc1)/C=C/c1ccco1,i,-0.2,12.2,38.4*,2.8,-23.6,31.8
Cc1ccccc1S(=O)(=O)Cc1ccc(C(=O)NCCCN(C)Cc2ccccc2)o1,i,0.2,-1.6,-3.7,-5.1,-5.1,nt
O=C(NCCSc1ccc(Cl)cc1)c1ccco1,i,0.7,-3.4,-3.3,0.5,-2.5,nt
COc1cccc(N2[C@@H](CC(=O)O)c3cc(C(F)(F)F)ccc3S2(=O)=O)c1,i,-0.2,0.5,48.8*,-4.9,-2.5,51.5*
COC(=O)c1ccc2c(=O)[nH]c(CN3c4ccccc4CC3C)nc2c1 (stereo not drawn),i,1.1,1.7,50.1*,-0.8,24.8,6.4
